Results from ChEMBL document CHEMBL5724801, “EUbOPEN Chemogenomics Library - Multiplex” (2024).
Values joined by “and” are separate entries in the source; they are usually repeats but may differ in a detail not shown here. Equal entries are not always repeated.

Tested on: HEK-293T
Experiment: Multiplex assay against HEK293T
Type: toxicity, cell-based
Conditions: human
Outline: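 Live cells were stained at seeding with Hoechst33342, BioTracker Green Microtubule Cytoskeleton Dye, MitoTracker Red and Annexin V Alexa Fluor 680, then imaged on a CQ1 microscope at 37°C and 5% CO2 after compound addition. CellPathfinder machine-learning gating split cells into Hoechst high-intensity objects or normal cells. Normal cells were split into healthy, pyknosed or fragmented nuclei, and pyknosed cells into mitotic or apoptotic. Tubulin, mitochondrial-mass and membrane-permeability phenotypes are per cents of healthy-nucleus cells.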

[1] = 12 h, 1 µM, compound concentration 1 uM
[2] = 12 h, 10 µM, compound concentration 10 uM
[3] = 24 h, 1 µM, compound concentration 1 uM
[4] = 24 h, 10 µM, compound concentration 10 uM
[5] = 48 h, 1 µM, compound concentration 1 uM
[6] = 48 h, 10 µM, compound concentration 10 uM

COc1cccc2c1c(NS(=O)(=O)c1ccc(Cl)s1)nn2Cc1cccc(CNC(=O)C(C)(C)O)c1
Population Apoptotic (%) [1]: 31% and 34% | Population Fragmented Nuclei (%) [1]: 6% and 7% | Population Healthy Nuclei (%) [1]: 82% and 77% | Population Hoechst High Intensity Objects (%) [1]: 6% and 10% | Population Membrane Permeable-Phenotype (%) [1]: 0% | Population Mitochondria Different-Phenotype (%) [1]: 39% and 52% | Population Mitotic Cells (%) [1]: 68% and 65% | Population Normal (%) [1]: 93% and 89% | Population Pyknosed Nuclei (%) [1]: 10% and 15% | Population Tubulin-Different-Phenotype (%) [1]: 26% and 23% | Total Cell Count [1]: 469 and 315 | Population Apoptotic (%) [2]: 42% and 35% | Population Fragmented Nuclei (%) [2]: 6% and 5% | Population Healthy Nuclei (%) [2]: 80% and 78% | Population Hoechst High Intensity Objects (%) [2]: 7% and 11% | Population Membrane Permeable-Phenotype (%) [2]: 0% | Population Mitochondria Different-Phenotype (%) [2]: 51% and 69% | Population Mitotic Cells (%) [2]: 57% and 65% | Population Normal (%) [2]: 92% and 88% | Population Pyknosed Nuclei (%) [2]: 12% and 16% | Population Tubulin-Different-Phenotype (%) [2]: 38% and 33% | Total Cell Count [2]: 356 and 280 | Population Apoptotic (%) [3]: 26% and 44% | Population Fragmented Nuclei (%) [3]: 7% and 6% | Population Healthy Nuclei (%) [3]: 81% and 84% | Population Hoechst High Intensity Objects (%) [3]: 2% and 7% | Population Membrane Permeable-Phenotype (%) [3]: 0% | Population Mitochondria Different-Phenotype (%) [3]: 22% and 37% | Population Mitotic Cells (%) [3]: 73% and 55% | Population Normal (%) [3]: 97% and 92% | Population Pyknosed Nuclei (%) [3]: 11% and 8% | Population Tubulin-Different-Phenotype (%) [3]: 17% and 15% | Total Cell Count [3]: 617 and 357 | Population Apoptotic (%) [4]: 40% | Population Fragmented Nuclei (%) [4]: 10% and 9% | Population Healthy Nuclei (%) [4]: 73% and 77% | Population Hoechst High Intensity Objects (%) [4]: 5% | Population Membrane Permeable-Phenotype (%) [4]: 0% | Population Mitochondria Different-Phenotype (%) [4]: 34% and 46% | Population Mitotic Cells (%) [4]: 60% | Population Normal (%) [4]: 94% | Population Pyknosed Nuclei (%) [4]: 16% and 12% | Population Tubulin-Different-Phenotype (%) [4]: 23% and 22% | Total Cell Count [4]: 462 and 384 | Population Apoptotic (%) [5]: 16% and 28% | Population Fragmented Nuclei (%) [5]: 10% and 11% | Population Healthy Nuclei (%) [5]: 83% | Population Hoechst High Intensity Objects (%) [5]: 2% | Population Membrane Permeable-Phenotype (%) [5]: 0% and 2% | Population Mitochondria Different-Phenotype (%) [5]: 18% and 21% | Population Mitotic Cells (%) [5]: 83% and 71% | Population Normal (%) [5]: 97% | Population Pyknosed Nuclei (%) [5]: 6% and 4% | Population Tubulin-Different-Phenotype (%) [5]: 11% and 10% | Total Cell Count [5]: 1062 and 591 | Population Apoptotic (%) [6]: 26% and 35% | Population Fragmented Nuclei (%) [6]: 16% and 8% | Population Healthy Nuclei (%) [6]: 72% and 83% | Population Hoechst High Intensity Objects (%) [6]: 4% | Population Membrane Permeable-Phenotype (%) [6]: 0% | Population Mitochondria Different-Phenotype (%) [6]: 25% and 27% | Population Mitotic Cells (%) [6]: 73% and 65% | Population Normal (%) [6]: 95% | Population Pyknosed Nuclei (%) [6]: 10% and 7% | Population Tubulin-Different-Phenotype (%) [6]: 16% and 12% | Total Cell Count [6]: 646 and 550

Cc1sc2c(c1C)C(c1ccc(Cl)cc1)=N[C@@H](CC(=O)NCCCCCCCCNC(=O)COc1cccc3c1C(=O)N(C1CCC(=O)NC1=O)C3=O)c1nnc(C)n1-2 (stereo partly drawn)
Population Apoptotic (%) [1]: 66% and 62% | Population Fragmented Nuclei (%) [1]: 5% and 6% | Population Healthy Nuclei (%) [1]: 55% and 69% | Population Membrane Permeable-Phenotype (%) [1]: 0% | Population Mitochondria Different-Phenotype (%) [1]: 73% and 91% | Population Mitotic Cells (%) [1]: 33% and 37% | Population Normal (%) [1]: 90% and 69% | Population Pyknosed Nuclei (%) [1]: 39% and 24% | Population Tubulin-Different-Phenotype (%) [1]: 49% and 59% | Total Cell Count [1]: 175 and 205 | Population Apoptotic (%) [2]: 60% and 53% | Population Fragmented Nuclei (%) [2]: 9% and 8% | Population Healthy Nuclei (%) [2]: 67% and 66% | Population Hoechst High Intensity Objects (%) [2]: 14% and 37% | Population Membrane Permeable-Phenotype (%) [2]: 0% | Population Mitochondria Different-Phenotype (%) [2]: 75% and 87% | Population Mitotic Cells (%) [2]: 39% and 46% | Population Normal (%) [2]: 85% and 62% | Population Pyknosed Nuclei (%) [2]: 23% and 24% | Population Tubulin-Different-Phenotype (%) [2]: 23% and 39% | Total Cell Count [2]: 363 and 315 | Population Apoptotic (%) [3]: 51% and 67% | Population Fragmented Nuclei (%) [3]: 7% and 6% | Population Healthy Nuclei (%) [3]: 61% and 70% | Population Membrane Permeable-Phenotype (%) [3]: 0% | Population Mitochondria Different-Phenotype (%) [3]: 58% and 83% | Population Mitotic Cells (%) [3]: 48% and 32% | Population Normal (%) [3]: 93% and 69% | Population Pyknosed Nuclei (%) [3]: 31% and 23% | Population Tubulin-Different-Phenotype (%) [3]: 22% and 31% | Total Cell Count [3]: 261 and 231 | Population Apoptotic (%) [4]: 52% and 57% | Population Fragmented Nuclei (%) [4]: 11% and 9% | Population Healthy Nuclei (%) [4]: 64% and 60% | Population Membrane Permeable-Phenotype (%) [4]: 0% | Population Mitochondria Different-Phenotype (%) [4]: 64% and 86% | Population Mitotic Cells (%) [4]: 47% and 42% | Population Normal (%) [4]: 87% and 60% | Population Pyknosed Nuclei (%) [4]: 24% and 30% | Population Tubulin-Different-Phenotype (%) [4]: 19% | Total Cell Count [4]: 397 and 346 | Population Apoptotic (%) [5]: 55% and 67% | Population Fragmented Nuclei (%) [5]: 7% and 9% | Population Healthy Nuclei (%) [5]: 58% and 65% | Population Membrane Permeable-Phenotype (%) [5]: 0% | Population Mitochondria Different-Phenotype (%) [5]: 56% and 78% | Population Mitotic Cells (%) [5]: 44% and 32% | Population Normal (%) [5]: 97% and 84% | Population Pyknosed Nuclei (%) [5]: 33% and 25% | Population Tubulin-Different-Phenotype (%) [5]: 30% and 42% | Total Cell Count [5]: 284 and 289 | Population Apoptotic (%) [6]: 48% and 65% | Population Fragmented Nuclei (%) [6]: 9% and 15% | Population Healthy Nuclei (%) [6]: 55% and 52% | Population Hoechst High Intensity Objects (%) [6]: 14% and 31% | Population Membrane Permeable-Phenotype (%) [6]: 0% | Population Mitochondria Different-Phenotype (%) [6]: 51% and 76% | Population Mitotic Cells (%) [6]: 51% and 34% | Population Normal (%) [6]: 85% and 69% | Population Pyknosed Nuclei (%) [6]: 35% and 31% | Population Tubulin-Different-Phenotype (%) [6]: 17% and 31% | Total Cell Count [6]: 403 and 300
